An excerpt weighted towards active compounds, which were near 3% of everything screened.
HSF-1 act = HSF-1 activators, primary screen, NIH3T3-HGL cells, MG132 stress, luminescence, single point. activation, % at 9 µM. AID 504408, 2011. NIH3T3-HGL HSF-1 luciferase reporter, 8 h; 100% = twice DMSO control signal. hit rate 1.7% among 300,000;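 active = mean replicate activation of at least 50% with a set share of replicates each reaching 50%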;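 note: 0% = median of the neutral control wells and 100% = twice that signal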
PfHsp90 set2 = growth inhibition of PfHsp90-expressing yeast, primary screen, antimalarial PfHsp90 inhibitor project, S. cerevisiae, BacTiter-Glo luminescence, single point, set 2; BacTiter-Glo ATP, 48 h; yeast lacking PDR1 and PDR3 efflux regulators; hit rate 0.32% among 310,000; inhibition, % at 9.4 µM;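 active = every replicate shows inhibition above about 80%, whatever the replicate mean, limit read from the data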;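 note: 0% = DMSO neutral controls and 100% = 20 µM radicicol positive controls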
Glyco luc inh = increase of ERlucT glycosylation luciferase signal, primary screen, N-linked glycosylation inhibitor project, D54 ERlucT cells, luminescence, set 2; hit rate 0.23% among 360,000; reporter increase, % at 12.5 µM; AID 588692, 2011; D54 ERlucT glycosylation luciferase reporter, 24 h; percent of 100 nM tunicamycin response;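 active = mean luciferase reporter signal, scaled so untreated is 0 and the glycosylation-blocking control 100, at or above a set limit in every replicate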;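 note: luciferase carries N-glycosylation sites so blocking glycosylation raises the light; 0% = median of neutral control wells and 100% = median of 100 nM tunicamycin wells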
T cruzi repl = inhibitors of intracellular T. cruzi growth, primary screen, luminescence, NIH3T3 host cells; T. cruzi beta-gal in NIH3T3, 90 h; inhibition, % (no concentration beside the values); hit rate 1.4% among 300,000;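 active = mean inhibition across valid replicates above about 55%, limit read from the data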;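 note: signal also drops with host cell toxicity which is not excluded here; 0% = plate median of DMSO wells and 100% = zero luminescence signal; higher percent means less beta-gal luminescence so fewer parasites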
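Test system: β-gal T. cruzi (Tulahuen C4) inside NIH/3T3 cells / Quantity: 5,000 cells/well / Measured by: luminescence from GalScreen with 0.05% NP40, read after 60 min / Medium: DMEM plus 2% FBS / Measure: parasite load inhibition, % / Reagent: Tulahuen C4 trypomastigotes, 5000/well / Schedule: co-culture of at least 90 h after 3 h attachment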
PvdQ inh = P. aeruginosa PvdQ acylase inhibitors, primary screen, biochemical, fluorescence, plate reader and imaging, single point; PvdQ acylase [Pseudomonas aeruginosa LESB58]; purified PvdQ acylase; inhibition, % at 10 µM; hit rate 0.063% among 340,000; in the data active = inhibition above about 30%, passing the limit was not always enough;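 note: 0% = vehicle neutral wells and 100% = reference inhibitor wells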
CaV13 ICDI inh = Primary screen for inhibitors of IQ motif and Ca2+-dependent inactivation inhibitor domain binding in CACNA1D, Förster resonance energy transfer in living cells, …; AID 743397; inhibition, % at 12.3 µM; HEK cells, CFP/YFP FRET ICDI-IQ, plate reader, 10 min; percent FRET-ratio fall versus neutral wells; hit rate 0.098% among 340,000;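 active = mean replicate inhibition of at least 30% and at least 1% of replicates passing that level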;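 note: 0% = median of the neutral control wells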
Active calls of the source: *; nt = no result given.

SMILES | HSF-1 act | PfHsp90 set2 | Glyco luc inh | T cruzi repl | PvdQ inh | CaV13 ICDI inh
C=CCNC(=S)N/N=C/c1ccc(-c2ccc(OC)cc2)o1 | 40.1 | -34.1 | -7.4 | 91.3* | 6.5 | -20.8
Cc1c(C)n(CCCN(C)C)c2ncnc(Nc3ccc(F)cc3)c12 | 14.0 | 43.6 | -0.5 | 61.0* | -1.3 | -17.5
COc1ccc(-c2c(C(=O)c3ccccc3)[nH]c(N)c2C(=O)NCCc2c[nH]c3ccccc23)cc1 | nt | nt | nt | nt | nt | -14.7
CCN1C(=O)N(C(C)=O)[C@@H]2C[C@H](C(=O)N3CCCC3)[C@H](C)[C@H](c3ccccc3)C[C@@H]21 | nt | nt | nt | nt | nt | -3.9
Nc1ccc(-c2nc3ccccc3[nH]2)cc1 | 29.4 | 19.0 | 0.7 | 1.2 | -10.6 | 13.8
COc1ccc(-c2cc(C(=O)NCc3ccc(C(F)(F)F)cc3)[nH]n2)c(C)c1 | nt | nt | -2.1 | nt | nt | -4.6
COc1cccc2sc(Nc3nnc(-c4cccs4)o3)nc12 | 300.6* | nt | 15.3 | 65.0* | 8.4 | -3.9
CCCCNC1C(CC)C(CCC)C(C#N)(C#N)C1(C#N)C#N (centres undefined) | 118.3* | 8.7 | 4.6 | -7.4 | -11.2 | nt
CC(=O)c1ccc(NC(=O)CNCc2cccs2)cc1 | 21.2 | 12.1 | 0.8 | 7.0 | 1.7 | -2.5
Cc1ccc(O)c(-c2cc(-c3cccc(Br)c3)n[nH]2)c1 | 66.8* | 105.0* | 3.8 | 6.1 | -9.0 | 1.1
Cc1cc2c(cc1C)CN(c1ccccc1)C2 | 55.5* | 11.4 | -9.0 | 21.9 | 2.2 | -19.8
Cn1nc(-c2ccccn2)nc2c(=O)n(C)c(=O)nc1-2 | -94.3 | -13.6 | -22.8 | 58.6* | 9.7 | -4.2
Clc1ccccc1C(c1ccccc1)(c1ccccc1)n1ccnc1 | -19.5 | 89.9* | -7.8 | 43.0 | -12.2 | -4.8
Cc1ccc2nc(-c3ccncc3)c(NC3CCCC3)n2c1 | -3.9 | -23.6 | -3.6 | 76.6* | 2.1 | -8.4
O=C(CCN1CCCC1)c1cccs1 | -8.7 | -5.1 | -1.9 | 10.8 | -7.1 | -2.7
COc1ccc(-c2n[nH]c3c2CN(C(=O)c2ccc(OC)c(OC)c2)CC3)cc1 | -0.8 | -5.7 | 39.3* | -7.4 | -1.4 | -2.2
CCOc1ccccc1NC(=S)NCc1ccccc1 | 1.6 | -13.0 | -0.6 | -10.6 | -30.2 | 2.5
CCCn1c(SCC(=O)N2c3ccccc3Sc3ccccc32)nc2ccccc21 | 20.6 | -0.5 | -6.2 | 57.1* | -5.8 | -14.9
CN1CCN(c2ccccc2NC(=O)c2cccc([N+](=O)[O-])c2)CC1 | 6.9 | nt | -0.2 | 7.1 | -10.3 | -5.1
O=C(NC1CCCC1)c1cc2cc(Br)ccc2o1 | 60.3* | 20.9 | -5.4 | -2.3 | -3.8 | -5.4
COC(=O)c1cn(CCOc2ccc(C)cc2)c2ccccc12 | 100.0* | -56.8 | -5.8 | 29.8 | -12.4 | -5.6
COc1ccc(Cl)cc1Nc1nc2ccc(C)cc2n2cnnc12 | 1.8 | -12.2 | 10.2 | 10.4 | 5.5 | -3.7
COc1ccc(NC(=O)COc2ccccc2Cc2ccccc2)cc1S(N)(=O)=O | 81.1* | -11.4 | 0.0 | -0.1 | -16.4 | -6.7
Cc1ccccc1-c1cnn(-c2cccc([N+](=O)[O-])c2)c1N | 9.1 | -13.7 | 1.5 | 8.4 | -12.6 | -5.8
Cc1ccc2cc(NC(=O)C3(C)CCN3C(C)C)ccc2n1 (centres undefined) | nt | nt | 0.4 | nt | nt | -7.0
CC(OC(=O)c1ccc2c(c1)OCO2)C(=O)NC1CCCCC1 (centres undefined) | nt | nt | 0.3 | nt | nt | -15.5

High-throughput results deposited in PubChem by Broad Institute.
